According to ChEMBL document CHEMBL1122046, “Quaternary heterocyclylamino beta-lactams: a generic alternative to the classical acylamino side chain” (1982):
Values after ≈ are worked out from the molar mass of the structure shown.

What was measured:
Format in all cases: functional
[1] = tested on: Morganella morganii; test: Minimum inhibitory concentration against aerobic organism Morganella morganii strain 2833
Outline: (§1)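 Agar-dilution MIC in µg/mL against aerobic bacterial strains on tryptocase soy agar, with inoculum applied as spots. Most series used 10^5 cfu per spot, and a later series used 10^4 cfu per spot. In some tables, footnoted strains were instead tested on Mueller-Hinton or nutrient agar. β-Lactamase-producing strains are flagged.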

[2] = tested on: Enterococcus faecalis; test: Minimum inhibitory concentration against aerobic organism Streptococcus faecalis strain 2864; outline: as §1
[3] = tested on: Escherichia coli; test: MIC against aerobic organism Escherichia coli strain 2891; outline: as §1
[4] = tested on: Enterobacter cloacae; test: Minimum inhibitory concentration against aerobic organism Enterobacter cloacae strain 2646; outline: as §1
[5] = tested on: Klebsiella aerogenes; test: Minimum inhibitory concentration against aerobic organism Enterobacter aerogenes strain 2906; outline: as §1
[6] = tested on: Pseudomonas aeruginosa; test: Minimum inhibitory concentration against aerobic organism Pseudomonas aeruginosa strain 2835; outline: as §1
[7] = tested on: Serratia marcescens; test: Minimum inhibitory concentration against aerobic organism Serratia marcescens strain 2852; outline: as §1
[8] = tested on: Staphylococcus aureus; test: Minimum inhibitory concentration against aerobic organism Staphylococcus aureus strain 2868; outline: as §1
[9] = tested on: Klebsiella pneumoniae; test: Minimum inhibitory concentration against aerobic organism Klebsiella pneumoniae strain 2882; outline: as §1
[10] = tested on: Proteus vulgaris; test: Minimum inhibitory concentration against aerobic organism Proteus vulgaris strain 2829; outline: as §1
[11] = Minimum inhibitory concentration against aerobic organism Salmonella schottmuelleri strain 2837; outline: as §1
[12] = tested on: Streptococcus pyogenes; test: Minimum inhibitory concentration against aerobic organism Streptococcus pyogenes strain 3124; outline: as §1
[13] = tested on: Proteus mirabilis; test: Minimum inhibitory concentration against aerobic organism Proteus mirabilis strain 2830; outline: as §1
[14] = tested on: Shigella; test: Minimum inhibitory concentration against aerobic organism Shigella species strain 2880; outline: as §1
[15] = Morganella morganii, read-out: MIC
[16] = Escherichia coli, read-out: MIC
[17] = Enterobacter cloacae, read-out: MIC
[18] = Klebsiella aerogenes, read-out: MIC
[19] = Serratia marcescens, read-out: MIC
[20] = Staphylococcus aureus, read-out: MIC
[21] = Klebsiella pneumoniae, read-out: MIC
[22] = Proteus vulgaris, read-out: MIC
[23] = Streptococcus pyogenes, read-out: MIC
[24] = Proteus mirabilis, read-out: MIC

MIC [1, 15] [µg/mL]	MIC [2] [µg/mL]	MIC [3, 16] [µg/mL]	MIC [4, 17] [µg/mL]	MIC [5, 18] [µg/mL]	MIC [6] [µg/mL]	MIC [7, 19] [µg/mL]	MIC [8, 20] [µg/mL]	MIC [9, 21] [µg/mL]	MIC [10, 22] [µg/mL]	MIC ([11]; Salmonella, read-out: MIC) [µg/mL]	MIC [12, 23] [µg/mL]	MIC [13, 24] [µg/mL]	MIC ([14]; Shigella, read-out: MIC) [µg/mL]	SMILES	further results
16 (≈ 36.9 µM)	> 128	8 (≈ 18.5 µM)	16 (≈ 36.9 µM)	8 (≈ 18.5 µM)	> 128	> 128	> 128	16 (≈ 36.9 µM)	1 (≈ 2.31 µM)	128 (≈ 295 µM)	32 (≈ 73.8 µM)	16 (≈ 36.9 µM)	16 (≈ 36.9 µM)	Cc1c[n+](C)ccc1N[C@@H]1C(=O)N2C(C(=O)[O-])=C(CSc3nnnn3C)CS[C@H]12	
> 128	128 (≈ 286 µM)	0.5 (≈ 1.12 µM)	32 (≈ 71.5 µM)	128 (≈ 286 µM)	> 128	> 128	32 (≈ 71.5 µM)	16 (≈ 35.8 µM)	< 0.06	0.125 (≈ 0.279 µM)	1 (≈ 2.23 µM)	128 (≈ 286 µM)	0.5 (≈ 1.12 µM)	CC(C)[n+]1ccc(N[C@@H]2C(=O)N3C(C(=O)[O-])=C(CSc4nnnn4C)CS[C@H]23)cc1	
0.5 (≈ 1.15 µM)	> 128	< 0.5	2 (≈ 4.61 µM)	0.5 (≈ 1.15 µM)	> 128	> 128	64 (≈ 148 µM)	1 (≈ 2.31 µM)	< 0.06	4 (≈ 9.23 µM)	1 (≈ 2.31 µM)	2 (≈ 4.61 µM)	< 0.5	CC[n+]1ccc(N[C@@H]2C(=O)N3C(C(=O)[O-])=C(CSc4nnnn4C)CS[C@H]23)cc1	
> 128	> 128	> 128	> 128	> 128	> 128	> 128	> 128	> 128	> 128	128 (≈ 268 µM)	32 (≈ 67 µM)	> 128	> 128	COC(=O)c1c[n+](C)ccc1N[C@@H]1C(=O)N2C(C(=O)[O-])=C(CSc3nnnn3C)CS[C@H]12	
> 128	> 128	4	64	32	> 128	> 128	32	8	1	4	2	64	2	Cn1nnnc1SCC1=C(C(=O)[O-])N2C(=O)[C@@H](Nc3cc[n+](CC(=O)[O-])cc3)[C@H]2SC1.[Na+]	
	12.5 (≈ 28.4 µM)	> 100	> 100				3.12 (≈ 7.08 µM)	> 100		12.5 (≈ 28.4 µM)	< 0.39		25 (≈ 56.8 µM)	C[n+]1ccccc1NC(C(=O)NC1C(=O)N2C1SC(C)(C)[C@@H]2C(=O)[O-])c1ccccc1 (some centres not stated)	
> 128	> 128	1 (≈ 1.9 µM)	16 (≈ 30.4 µM)	128 (≈ 244 µM)	> 128	> 128	16 (≈ 30.4 µM)	2 (≈ 3.81 µM)	128 (≈ 244 µM)	1 (≈ 1.9 µM)		> 128	1 (≈ 1.9 µM)	Cn1nnnc1SCC1=C(C(=O)[O-])N2C(=O)[C@@H](Nc3cc[n+](COCc4ccccc4)cc3)[C@H]2SC1	

Further lines, the compound ahead of its results:

SMILES	MIC [1, 15] [µg/mL]	MIC [2] [µg/mL]	MIC [3, 16] [µg/mL]	MIC [4, 17] [µg/mL]	MIC [5, 18] [µg/mL]	MIC [6] [µg/mL]	MIC [7, 19] [µg/mL]	MIC [8, 20] [µg/mL]	MIC [9, 21] [µg/mL]	MIC [10, 22] [µg/mL]	MIC ([11]; Salmonella, read-out: MIC) [µg/mL]	MIC [12, 23] [µg/mL]	MIC [13, 24] [µg/mL]	MIC ([14]; Shigella, read-out: MIC) [µg/mL]	further results
CC(=O)OCC1=C(C(=O)[O-])N2C(=O)[C@@H](Nc3cc[n+](C)cc3)[C@H]2SC1	> 128	> 128	> 128	> 128	> 128	> 128	> 128	64 (≈ 176 µM)	32 (≈ 88.1 µM)	< 0.5	8 (≈ 22 µM)	2 (≈ 5.5 µM)	> 128	64 (≈ 176 µM)	
CC(=O)OCC1=C(C(=O)[O-])N2C(=O)[C@@H](Nc3cc[n+](COCC(Cl)(Cl)Cl)cc3)[C@H]2SC1	> 128	128 (≈ 251 µM)	< 0.06	0.125 (≈ 0.245 µM)	32 (≈ 62.6 µM)	> 128	> 128	8 (≈ 15.7 µM)	< 0.06	32 (≈ 62.6 µM)	< 0.06		> 128	< 0.06	
CC(=O)OCC1=C(C(=O)[O-])N2C(=O)[C@@H](Nc3cc[n+](Cc4ccccc4)cc3)[C@H]2SC1	> 128	128 (≈ 291 µM)	0.5 (≈ 1.14 µM)	4 (≈ 9.1 µM)	16 (≈ 36.4 µM)	> 128	> 128	4 (≈ 9.1 µM)	< 0.06	0.125 (≈ 0.284 µM)	< 0.06		> 128	< 0.06	
Cn1nnnc1SCC1=C(C(=O)[O-])N2C(=O)[C@@H](Nc3cc[n+](COCC(Cl)(Cl)Cl)cc3)[C@H]2SC1	32 (≈ 56.4 µM)	> 128	< 0.06	0.125 (≈ 0.221 µM)	8 (≈ 14.1 µM)	> 128	64 (≈ 113 µM)	2 (≈ 3.53 µM)	0.125 (≈ 0.221 µM)	< 0.06	< 0.06	< 0.06	64 (≈ 113 µM)	< 0.06	
O=C([O-])C1=CCS[C@@H]2[C@H](Nc3cc[n+](Cc4ccccc4)cc3)C(=O)N12	> 128	128 (≈ 348 µM)	1 (≈ 2.72 µM)	8 (≈ 21.8 µM)	64 (≈ 174 µM)	128 (≈ 348 µM)	> 128	16 (≈ 43.5 µM)	< 0.06	0.125 (≈ 0.34 µM)	< 0.06		> 128	< 0.06	
C[n+]1ccc(NC(C(=O)NC2C(=O)N3C2SC(C)(C)[C@@H]3C(=O)[O-])c2ccccc2)cc1 (some centres not stated)		12.5 (≈ 28.4 µM)	> 100	> 100				3.12 (≈ 7.08 µM)	> 100		6.25 (≈ 14.2 µM)	< 0.39		25 (≈ 56.8 µM)	
CC1(C)SC2C(Nc3cc[n+](Cc4ccccc4)cc3)C(=O)N2[C@H]1C(=O)[O-] (some centres not stated)		128 (≈ 334 µM)	4 (≈ 10.4 µM)	4 (≈ 10.4 µM)				64 (≈ 167 µM)	16 (≈ 41.7 µM)		0.125 (≈ 0.326 µM)	0.25 (≈ 0.652 µM)		0.25 (≈ 0.652 µM)	
Cn1nnnc1SCC1=C(C(=O)[O-])N2C(=O)[C@@H](Nc3cc[n+](Cc4ccco4)cc3)[C@H]2SC1	> 128	128 (≈ 264 µM)	0.06 (≈ 0.124 µM)	8 (≈ 16.5 µM)	8 (≈ 16.5 µM)	128 (≈ 264 µM)	128 (≈ 264 µM)	2 (≈ 4.12 µM)	0.06 (≈ 0.124 µM)	< 0.25	0.0075 (≈ 0.0154 µM)	0.03 (≈ 0.0618 µM)	16 (≈ 33 µM)	0.0075 (≈ 0.0154 µM)	
Cc1ccccc1-[n+]1ccc(N[C@@H]2C(=O)N3C(C(=O)[O-])=C(CSc4nnnn4C)CS[C@H]23)cc1	> 128	> 128	2 (≈ 4.04 µM)	> 128	> 128	> 128	> 128	32 (≈ 64.6 µM)	128 (≈ 258 µM)	2 (≈ 4.04 µM)	2 (≈ 4.04 µM)	0.25 (≈ 0.504 µM)	> 128	1 (≈ 2.02 µM)	
COc1ccc(C[n+]2ccc(N[C@@H]3C(=O)N4C(C(=O)[O-])=C(CSc5nnnn5C)CS[C@H]34)cc2)cc1	16 (≈ 30.4 µM)	> 64	0.25 (≈ 0.476 µM)	8 (≈ 15.2 µM)	4 (≈ 7.61 µM)	> 64	64 (≈ 122 µM)	8 (≈ 15.2 µM)	0.5 (≈ 0.951 µM)	< 0.06	0.125 (≈ 0.238 µM)	< 0.06	16 (≈ 30.4 µM)	0.5 (≈ 0.951 µM)	
COc1ccc(C[n+]2ccc(N[C@@H]3C(=O)N4C(C(=O)[O-])=C(CSc5nnnn5C)CS[C@H]34)cc2)cc1OC	32 (≈ 57.6 µM)	> 64	0.5 (≈ 0.9 µM)	64 (≈ 115 µM)	8 (≈ 14.4 µM)	> 64	64 (≈ 115 µM)	8 (≈ 14.4 µM)	0.5 (≈ 0.9 µM)	0.25 (≈ 0.45 µM)	0.5 (≈ 0.9 µM)	0.125 (≈ 0.225 µM)	> 64	0.25 (≈ 0.45 µM)	
Cn1nnnc1SCC1=C(C(=O)[O-])N2C(=O)C(Nc3cccc[n+]3C)C2SC1 (configuration not stated)	> 128	> 128	64 (≈ 153 µM)	> 128	16 (≈ 38.1 µM)	> 128	> 128	> 128	128 (≈ 305 µM)	0.5 (≈ 1.19 µM)	> 128	32 (≈ 76.3 µM)	128 (≈ 305 µM)	32 (≈ 76.3 µM)	
COC(=O)c1ccc(NC2C(=O)N3C(C(=O)[O-])=C(CSc4nnnn4C)CSC23)[n+](C)c1 (configuration not stated)	> 128	> 128	> 128	> 128	> 128	> 128	> 128	> 128	> 128	> 128	128 (≈ 268 µM)	16 (≈ 33.5 µM)	> 128	> 128	
CC1(C)SC2C(Nc3cc[n+](COCC(Cl)(Cl)Cl)cc3)C(=O)N2[C@H]1C(=O)[O-] (some centres not stated)		128 (≈ 281 µM)	0.5 (≈ 1.1 µM)	0.5 (≈ 1.1 µM)				> 128	0.5 (≈ 1.1 µM)		< 0.06			< 0.06	
Cn1nnnc1SCC1=C(C(=O)[O-])N2C(=O)[C@@H](Nc3cc[n+](C)cc3)[C@H]2SC1 (stereo in doubt; 15a)															MIC [1]: 4 µg/mL (≈ 9.54 µM); MIC [3]: 0.5 µg/mL (≈ 1.19 µM); MIC [4]: 1 µg/mL (≈ 2.38 µM); MIC [5]: 0.5 µg/mL (≈ 1.19 µM); MIC [7]: 1 µg/mL (≈ 2.38 µM); MIC [8]: 64 µg/mL (≈ 153 µM); MIC [9]: 8 µg/mL (≈ 19.1 µM); MIC [10]: 0.25 µg/mL (≈ 0.596 µM); MIC [11]: 8 µg/mL (≈ 19.1 µM); MIC [12]: 2 µg/mL (≈ 4.77 µM); MIC [13]: 8 µg/mL (≈ 19.1 µM); MIC [14]: 1 µg/mL (≈ 2.38 µM)
